In ChEMBL document CHEMBL1126322, “Renin inhibitors containing alpha-heteroatom amino acids as P2 residues” (J Med Chem, 1992):

How the values were obtained:
Cathepsin D = biological target: T1, Cathepsin D (Bos taurus, UniProt P80209); test: Inhibitory activity against bovine cathepsin D
T1 sequence (P80209 whole entry): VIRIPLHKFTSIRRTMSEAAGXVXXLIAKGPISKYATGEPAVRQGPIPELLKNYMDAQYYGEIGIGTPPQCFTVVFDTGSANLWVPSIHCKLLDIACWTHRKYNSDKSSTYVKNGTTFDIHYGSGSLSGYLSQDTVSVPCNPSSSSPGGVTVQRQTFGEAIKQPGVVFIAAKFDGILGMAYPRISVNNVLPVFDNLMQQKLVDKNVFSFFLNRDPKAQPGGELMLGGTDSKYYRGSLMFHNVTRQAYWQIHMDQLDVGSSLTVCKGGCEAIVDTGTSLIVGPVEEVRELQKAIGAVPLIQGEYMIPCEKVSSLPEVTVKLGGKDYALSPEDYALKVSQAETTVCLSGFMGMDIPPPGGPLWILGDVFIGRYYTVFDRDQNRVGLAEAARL
How it was run: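 Bovine cathepsin D activity measured in duplicate as hydrolysis of bovine hemoglobin at pH 3.2 and 37 °C, read as net absorbance at 280 nm. Percent inhibition at six inhibitor concentrations; IC50 by nonlinear regression.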

[1] = Inhibitory activity against monkey renin in vitro.
Monkey [2] = test: Effect of compound on blood pressure in conscious, salt-depleted, normotensive, cynomolgus monkeys after oral administration of 30 mg/kg dose at 1 hour; format: functional, Cercopithecidae
Monkey [3] = test: Effect of compound on blood pressure in conscious, salt-depleted, normotensive, cynomolgus monkeys after oral administration of 30 mg/kg dose at 2 hours; format: functional, Cercopithecidae
Monkey [4] = test: Effect of compound on blood pressure in conscious, salt-depleted, normotensive, cynomolgus monkeys after oral administration of 30 mg/kg dose at 3 hours; format: functional, Cercopithecidae
Bos taurus = species: Bos taurus; test: Selectivity ratio towards cathepsin D over renin
How it was run: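 Ratio of cathepsin D IC50 to monkey plasma renin IC50. […] Cathepsin D IC50 from bovine hemoglobin hydrolysis at pH 3.2, 37 °C, A280.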

Row | Structure (SMILES) | IC50 (Cathepsin D) [nM] | IC50 [1] [nM] | other results
1 | CC[C@H](C)CNC(=O)C[C@H](O)[C@H](CC(C)C)NC(=O)C(NC(=O)C(Cc1cccc2ccccc12)Cc1cccc2ccccc12)Nc1ccccc1 (stereo partly specified) |  | 310 | 
2 | CC[C@H](C)CNC(=O)C[C@H](O)[C@H](CC(C)C)NC(=O)C(NC(=O)C(Cc1cccc2ccccc12)Cc1cccc2ccccc12)NC(C)C (stereo in doubt; 36) |  | 500 | 
3 | CC[C@H](C)CNC(=O)C[C@H](O)[C@H](CC(C)C)NC(=O)C(NC(=O)C(Cc1cccc2ccccc12)Cc1cccc2ccccc12)S(C)(=O)=O (stereo partly specified) |  | > 1000 | 
4 | CCNC(NC(=O)C(Cc1cccc2ccccc12)Cc1cccc2ccccc12)C(=O)N[C@@H](CC(C)C)[C@@H](O)CC(=O)NC[C@@H](C)CC (stereo in doubt; 33) |  | > 1000 | 
5 | CCNC(NC(=O)C(Cc1cccc2ccccc12)Cc1cccc2ccccc12)C(=O)N[C@@H](CC(C)C)[C@@H](O)CC(=O)NC[C@@H](C)CC (stereo in doubt; 34) |  | 210 | 
6 | CC[C@H](C)CNC(=O)C[C@H](O)[C@H](CC(C)C)NC(=O)C(Cc1c[nH]cn1)NC(=O)C(Cc1cccc2ccccc12)Cc1cccc2ccccc12 (stereo partly specified) |  | 85 | 
7 | CC[C@H](C)CNC(=O)C[C@H](O)[C@H](CC(C)C)NC(=O)C(NC(C)=O)NC(=O)C(Cc1cccc2ccccc12)Cc1cccc2ccccc12 (stereo partly specified) |  | 936 | 
8 | CC[C@H](C)CNC(=O)C[C@H](O)[C@H](CC(C)C)NC(=O)C(NC(=O)C(Cc1cccc2ccccc12)Cc1cccc2ccccc12)Oc1ccccc1 (stereo partly specified) |  | 633 | 
9 | CC[C@H](C)CNC(=O)C[C@H](O)[C@H](CC(C)C)NC(=O)C(N)NC(=O)C(Cc1cccc2ccccc12)Cc1cccc2ccccc12 (stereo in doubt; 31) |  | > 1000 | 
10 | CC[C@H](C)CNC(=O)C[C@H](O)[C@H](CC(C)C)NC(=O)C(NC(=O)C(Cc1cccc2ccccc12)Cc1cccc2ccccc12)[S+](C)[O-] (stereo partly specified) |  | 615 | 
11 | CC[C@H](C)CNC(=O)C[C@H](O)[C@H](CC(C)C)NC(=O)C(NC(=O)C(Cc1cccc2ccccc12)Cc1cccc2ccccc12)NC(C)C (stereo in doubt; 35) |  | > 1000 | 
12 | CC[C@H](C)CNC(=O)C[C@H](O)[C@H](CC(C)C)NC(=O)C(NC(=O)C(Cc1cccc2ccccc12)Cc1cccc2ccccc12)Sc1ccccc1 (stereo partly specified) |  | 656 | 
13 | CC[C@H](C)CNC(=O)C[C@H](O)[C@H](CC(C)C)NC(=O)C(NC(=O)C(Cc1cccc2ccccc12)Cc1cccc2ccccc12)SC (stereo partly specified) |  | 95 | 
14 | CC[C@H](C)CNC(=O)C[C@H](O)[C@H](CC(C)C)NC(=O)C(N)NC(=O)C(Cc1cccc2ccccc12)Cc1cccc2ccccc12 (stereo in doubt; 32) |  | 1000 | 

Second part, led by results:

Row | IC50 (Cathepsin D) [nM] | IC50 [1] [nM] | Structure (SMILES) | other results
15 | 10.5 | 0.22 | C=CCOC(NC(=O)[C@H](Cc1ccccc1)NS(=O)(=O)N1CCOCC1)C(=O)N[C@@H](CC1CCCCC1)[C@@H](O)[C@@H](O)CC(C)C (stereo partly specified) | 
16 | 10 |  | CCSC(NC(=O)[C@H](Cc1ccccc1)NS(=O)(=O)N1CCOCC1)C(=O)N[C@@H](CC1CCCCC1)[C@@H](O)[C@@H](O)CC(C)C (stereo partly specified) | Change in BP (Monkey [2]): -14 mmHg; Change in BP (Monkey [3]): -12 mmHg; Change in BP (Monkey [4]): -16 mmHg
17 | 80.1 | 0.52 | C#CCOC(NC(=O)[C@H](Cc1ccccc1)NS(=O)(=O)N1CCOCC1)C(=O)N[C@@H](CC1CCCCC1)[C@@H](O)[C@@H](O)CC(C)C (stereo partly specified) | Selectivity (Bos taurus): 154
18 |  | 26 | CCOC(NC(=O)C(Cc1cccc2ccccc12)Cc1cccc2ccccc12)C(=O)N[C@@H](CC(C)C)[C@@H](O)CC(=O)NC[C@@H](C)CC (stereo in doubt; 21) | 
19 | > 10000 |  | CCOC(NC(=O)[C@H](Cc1ccccc1)NS(=O)(=O)N1CCOCC1)C(=O)N[C@@H](CC1CCCCC1)[C@@H](O)CC(=O)NCCN1CCOCC1 (stereo partly specified) | 
20 | 22 |  | CCCOC(NC(=O)[C@H](Cc1ccccc1)NS(=O)(=O)N1CCOCC1)C(=O)N[C@@H](CC1CCCCC1)[C@@H](O)[C@@H](O)CC(C)C (stereo partly specified) | 
21 | 470 | 13 | CC(C)C[C@H](O)[C@H](O)[C@H](CC1CCCCC1)NC(=O)C(NC(=O)[C@H](Cc1ccccc1)NS(=O)(=O)N1CCOCC1)Sc1cccs1 (stereo partly specified) | Selectivity (Bos taurus): 36.1
22 | 699 |  | CCCOC(NC(=O)[C@H](Cc1ccccc1)NS(=O)(=O)N1CCOCC1)C(=O)N[C@@H](CC1CCCCC1)[C@@H](O)C(F)(F)C(=O)NCCN1CCOCC1 (stereo partly specified) | Change in BP (Monkey [2]): 3 mmHg; Change in BP (Monkey [3]): -1 mmHg; Change in BP (Monkey [4]): -3 mmHg
23 |  | > 1000 | CCOC(NC(=O)C(Cc1cccc2ccccc12)Cc1cccc2ccccc12)C(=O)N[C@@H](CC(C)C)[C@@H](O)CC(=O)NC[C@@H](C)CC (stereo in doubt; 22) | 
24 | 131 | 2.1 | CCCOC(NC(=O)[C@H](Cc1ccccc1)NS(=O)(=O)N1CCOCC1)C(=O)N[C@@H](CC1CCCCC1)C(=O)C(F)(F)C(=O)NCCN1CCOCC1 (stereo partly specified) | Change in BP (Monkey [2]): -10 mmHg; Change in BP (Monkey [3]): -10 mmHg; Change in BP (Monkey [4]): -9 mmHg; Selectivity (Bos taurus): 65.5
25 | 21.2 |  | CC(C)C[C@H](O)[C@H](O)[C@H](CC1CCCCC1)NC(=O)C(NC(=O)[C@H](Cc1ccccc1)NS(=O)(=O)N1CCOCC1)OCC(F)(F)F (stereo partly specified) | Change in BP (Monkey [2]): -1 mmHg; Change in BP (Monkey [3]): -1 mmHg; Change in BP (Monkey [4]): -2 mmHg
26 | 28.1 | 1.4 | CCSC(NC(=O)[C@H](Cc1ccccc1)NC(=O)OC(C)(C)C)C(=O)N[C@@H](CC1CCCCC1)[C@@H](O)[C@@H](O)CC(C)C (stereo partly specified) | Selectivity (Bos taurus): 20.1
27 | > 10000 |  | O=C(C[C@H](O)[C@H](CC1CCCCC1)NC(=O)C(Cc1cnc[nH]1)NC(=O)[C@H](Cc1ccccc1)NS(=O)(=O)N1CCOCC1)NCCN1CCOCC1 (stereo partly specified) | 
28 | 60.4 |  | C=CCN(C)C(NC(=O)[C@H](Cc1ccccc1)NC(=O)OC(C)(C)C)C(=O)N[C@@H](CC1CCCCC1)[C@@H](O)[C@@H](O)CC(C)C (stereo partly specified) | 
29 | 10 | 1.5 | C=CCSC(NC(=O)[C@H](Cc1ccccc1)NS(=O)(=O)N1CCOCC1)C(=O)N[C@@H](CC1CCCCC1)[C@@H](O)CC(=O)NCCN1CCOCC1 (stereo partly specified) | Change in BP (Monkey [2]): -3 mmHg; Change in BP (Monkey [3]): -7 mmHg; Change in BP (Monkey [4]): -6 mmHg; Selectivity (Bos taurus): 6.7
30 | 19.4 | 0.17 | C=CCSC(NC(=O)[C@H](Cc1ccccc1)NS(=O)(=O)N1CCOCC1)C(=O)N[C@@H](CC1CCCCC1)[C@@H](O)[C@@H](O)CC(C)C (stereo partly specified) | Selectivity (Bos taurus): 118
31 | 14 |  | CCOC(NC(=O)[C@H](Cc1ccccc1)NS(=O)(=O)N1CCOCC1)C(=O)N[C@@H](CC1CCCCC1)[C@@H](O)[C@@H](O)CC(C)C (stereo partly specified) | 
32 |  | 180 | CC[C@H](C)CNC(=O)C[C@H](O)[C@H](CC(C)C)NC(=O)C(NC(=O)C(Cc1cccc2ccccc12)Cc1cccc2ccccc12)OC (stereo partly specified) | 
33 | > 10000 |  | CC(C)C[C@H](O)[C@H](O)[C@H](CC1CCCCC1)NC(=O)C(Cc1cnc[nH]1)NC(=O)[C@H](Cc1ccccc1)NS(=O)(=O)N1CCOCC1 (stereo partly specified) | 
